In ChEMBL document CHEMBL4665824, “Characterization and Discovery of a Selective Small-Molecule Modulator of Mitochondrial Complex I Targeting a Unique Binding Site” (J Med Chem, 2020):
Activity calls are given as the source filed them. The calls are words filed in the database; no cut-off is given here.

Tests used:
Cerebral cortex [1] = experiment: Effect on ADP/O ratio in C57BL/6 mouse cerebral cortex mitochondria at 2 uM (reference value: 2.9)
[2] = Inhibition of mitochondrial complex 1 in 10 months old transgenic AD mouse model assessed as suppression of maximal rate of ADP-stimulated respiration of pyruvate at 50 mg/kg, po QD for 8 weeks; format: functional; settings: 1344 h
Mus musculus [3] = species on record: Mus musculus; experiment: Inhibition of mitochondrial complex 1 in C57BL/6 mouse cerebral cortex mitochondria assessed as reduction in ETC enzymatic activity at 2 uM relative to control
How it was run: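 Detergent-solubilized mouse brain mitochondria (N=6) treated with 2 μM compound, then electron transport chain enzyme activities determined.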

SH-SY5Y [4] = experiment: Inhibition of mitochondrial complex 1 in human SH-SY5Y cells assessed as inhibition of MPP+-induced mitochondrial depolarization incubated for 24 hrs by fluorescence based assay; format: cell-based
How it was run: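 SH-SY5Y cells (4×10^5 per well) were co-treated with compound and MPP+ (30 μM) for 24 h at 37 °C. TMRM was then added to 100 nM final for 30 min. Cells were trypsinized, pelleted, resuspended in PBS, and membrane potential fluorescence was read by flow cytometry.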

Mus musculus [5] = species on record: Mus musculus; experiment: Inhibition of mitochondrial complex 2 in C57BL/6 mouse cerebral cortex mitochondria assessed as modulation of maximal rate of ADP-stimulated respiration of succinate at 2 uM
Mus musculus [6] = experiment: Effect on respiratory control ratio in 5 months old transgenic AD mouse model in presence of pyruvate and malate at 50 mg/kg, po dosed 5 times/week for 2 weeks (4.1 +/- 0.7); format: functional
MC65 [7] = experiment: Inhibition of mitochondrial complex 1 in human MC65 cells assessed as inhibition of ROS production incubated for 48 hrs by mitoSOX fluorescence based flow cytometry; format: cell-based
How it was run: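 MC65 cells in Opti-MEM (1.6×10^6/well) incubated with compound at 37 °C for 48 h, with or without tetracycline. Collected into HBSS and stained with mitoSOX (2.5 μM) 20 min at 37 °C. Washed twice, then mean fluorescence intensity read by flow cytometry.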

SH-SY5Y [8] = experiment: Inhibition of mitochondrial complex 1 in human SH-SY5Y cells assessed as inhibition of MPP+-induced mitochondrial depolarization in presence of 10 uM NAC incubated for 24 hrs by fluorescence based assay; format: cell-based
How it was run: (§1)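 SH-SY5Y cells (4×10^5/well) treated with compound, NAC (10 μM) or trolox (10 μM) plus MPP+ (30 μM) for 24 h. TMRM added at 100 nM final for 30 min. Cells trypsinized, resuspended in PBS and read by flow cytometry.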

[9] = Effect on ADP/O ratio in 5 months old transgenic AD mouse model in presence of succinate at 50 mg/kg, po dosed 5 times/week for 2 weeks (1.4 +/- 0.1); format: functional
Mus musculus [10] = experiment: Inhibition of mitochondrial complex 1 in 10 months old transgenic AD mouse model assessed as suppression of state 3 respiration of pyruvate at 50 mg/kg, po QD for 8 weeks; format: functional, organism-based
MC65 [11] = experiment: Inhibition of mitochondrial complex 1 in human MC65 cells assessed as inhibition of rotenone-induced ROS production by measuring ROS production rate at 1 uM incubated for 12 hrs by mitoSOX fluorescence based flow cytometry (reference value: 8.3 RFU/min)
SH-SY5Y [12] = experiment: Inhibition of mitochondrial complex 1 in human SH-SY5Y cells assessed as inhibition of MPP+-induced mitochondrial depolarization in presence of 10 uM trolox incubated for 24 hrs by fluorescence based assay; format: cell-based
How it was run: as §1

MC65 [13] = experiment: Effect on mitochondrial membrane potential in human MC65 cells at 0.3 to 1 uM incubated for 48 hrs by flow cytometry; format: functional, cell-based; settings: dose microM 0.3-1, time 48.0 hrs
Cortical neuron [14] = experiment: Inhibition of mitochondrial complex 1 in mouse cortical neurons assessed as inhibition of rotenone-induced ROS production by measuring ROS production rate at 1 uM incubated for 12 hrs by mitoSOX fluorescence based flow cytometry (Rvb =3.3 RFU/min)
Mus musculus [15] = experiment: Effect on ADP/O ratio in 5 months old transgenic AD mouse model at 50 mg/kg, po dosed 5 times/week for 2 weeks; format: functional, organism-based
Mus musculus [16] = experiment: Effect on respiratory control ratio in 5 months old transgenic AD mouse model in presence of succinate at 50 mg/kg, po dosed 5 times/week for 2 weeks (2.5 +/- 0. 2); format: functional
MC65 [17] = experiment: Inhibition of mitochondrial complex 1 in human MC65 cells assessed as inhibition of antimycin A-induced ROS production at 1 to 3 uM incubated for 12 hrs by mitoSOX fluorescence based flow cytometry; format: cell-based; settings: dose microM 1-3, time 12.0 hrs
[18] = Inhibition of mitochondrial complex 1 in 5 months old transgenic AD mouse model assessed as suppression of maximal rate of ADP-stimulated respiration of pyruvate at 50 mg/kg, po dosed 5 times/week for 2 weeks; format: functional; settings: 336 h
MC65 [19] = experiment: Effect on ATP content in human MC65 cells at 0.1 to 1 uM incubated for 48 hrs; format: functional, cell-based; settings: dose microM 0.1-1, time 48.0 hrs
Mus musculus [20] = species on record: Mus musculus; experiment: Inhibition of mitochondrial complex 1 in C57BL/6 mouse cerebral cortex mitochondria assessed as modulation of maximal rate of ADP-stimulated respiration of pyruvate at 2 uM
How it was run: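 Mitochondria isolated from C57BL/6 mouse cerebral cortex (N=6) with vehicle or 2 μM compound. Oxygen consumption measured by Clark-type electrode at 30 °C with pyruvate/malate (20/5 mM) or succinate (20 mM). ADP-stimulated (state 3) and state 4 rates recorded; RCR taken as state 3/state 4, with ADP/O also derived.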

Mus musculus [21] = species on record: Mus musculus; experiment: Inhibition of mitochondrial complex 1 in permeabilized mouse brain mitochondria assessed as reduction in ROS production at 2 to 6 uM incubated for 1 hr in presence of NADH by Amplex Red and horseradish peroxidase based assay; settings: dose microM 2-6, time 1.0 hrs
How it was run: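 Permeabilized mouse brain mitochondria (0.1 mg protein/ml) were pretreated with compound for 1 h at 30 °C. H2O2 release was triggered with NADH (10 μM) and detected by Amplex Red (50 μM) oxidation with HRP (0.1 U/ml) at Ex/Em 530/590 nm. Output was calibrated against an H2O2 standard curve (linear to 2 μM). N=6, mean ± SEM, Student t-test.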

Mus musculus [22] = experiment: Effect on respiratory control ratio in 5 months old transgenic AD mouse model at 50 mg/kg, po dosed 5 times/week for 2 weeks; format: functional, organism-based
Cortical neuron [23] = experiment: Inhibition of mitochondrial complex 1 in mouse cortical neurons assessed as inhibition of MPP+-induced mitochondrial depolarization incubated for 24 hrs by fluorescence based assay
How it was run: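 Primary cortical neurons from E15.5 C57BL/6J embryos (DIV 14; 5×10^4 cells/well) were given compound plus MPP+ for 24 h. They were then loaded with TMRM (1 μM final, 30 min) and washed twice with PBS. Dye was released with 50% DMSO/0.5% Triton in water and read at Ex/Em 548/574 nm.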

[24] = Effect on ADP/O ratio in 5 months old transgenic AD mouse model in presence of pyruvate and malate at 50 mg/kg, po dosed 5 times/week for 2 weeks (2.6 +/- 0.2); format: functional
Mus musculus [25] = experiment: Inhibition of mitochondrial complex 1 in 5 months old transgenic AD mouse model assessed as suppression of state 3 respiration of pyruvate at 50 mg/kg, po dosed 5 times/week for 2 weeks; format: functional, organism-based
Cerebral cortex [26] = experiment: Effect on respiratory control ratio in C57BL/6 mouse cerebral cortex mitochondria at 2 uM (reference value: 5.3)

COc1ccc2[nH]cc(CCNC(=O)CC(=O)CCc3ccc(O)cc3)c2c1 showed a Ratio (Cerebral cortex [1]) of 3.1, an inhibition in vivo at 50 mg/kg [2] of 25% and an inhibition (Mus musculus [3]) of 20%. The inhibition (SH-SY5Y [4]) was “Dose-dependent effect”, the inhibition (Mus musculus [5]) was “inactive” and the Ratio (Mus musculus [6]) was 4.2. For the same compound, the inhibition (MC65 [7]) was “Dose-dependent effect”, the inhibition (SH-SY5Y [8]) was “Active” and the Ratio [9] was 1.3. The inhibition (Mus musculus [10]) was “Active”, the Activity (MC65 [11]) was 5.8 RFU/min and the inhibition (SH-SY5Y [12]) was “Active”. For the same compound, the Activity (MC65 [13]) was “inactive”, the Activity (Cortical neuron [14]) was 2 RFU/min and the Activity (Mus musculus [15]) was “inactive”. For the same compound, the Ratio (Mus musculus [16]) was 2.7, the inhibition (MC65 [17]) was “inactive” and the inhibition in vivo at 50 mg/kg [18] was 9%. The Activity (MC65 [19]) was “inactive”, the inhibition (Mus musculus [20]) was “Active” and the inhibition (Mus musculus [21]) was “Active”. For the same compound, the Activity (Mus musculus [22]) was “inactive”, the inhibition (Cortical neuron [23]) was “Dose-dependent effect” and the Ratio [24] was 2.6. The inhibition (Mus musculus [25]) was “Active” and the Ratio (Cerebral cortex [26]) was 4.7.
